Measurements reported in ChEMBL document CHEMBL1781958, “Discovery of pyridone-containing imidazolines as potent and selective inhibitors of neuropeptide Y Y5 receptor” (Bioorg Med Chem, 2009).
Values belong to the molecule of their own block, whether it stands above or below them.

Columns and labels:
[1] = Drug level in anesthetized Sprague-Dawley rat plasma at 5 mg/kg, iv after 3 mins; type: ADME, organism-based; design: dose 5 mg/kg, route intravenous
Method in brief: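 Male SD rats under inactin (100 mg/kg). Femoral artery catheter for pressure, femoral vein for dosing, left ventricular catheter via the carotid for LVP; LV dp/dt_max derived from LVP. Vehicle (60% propylene glycol/water, 1 mL/kg) given first, compound 45 min later. Values are % change from baseline at 3 min after 5 mg/kg iv, with blood drawn at 3 min; n = 2–3.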

[2] = Drug level in mdr1a deficient CF1 mouse plasma at 10 mg/kg, po after 2 hrs; type: ADME, organism-based; design: dose 10 mg/kg, route oral
Method in brief: (§1)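 CF-1 mice, mdr1a (−/−) and (+/+), dosed orally at 10 mg/kg; brain and plasma concentrations taken 2 h after dosing; mean of n = 3.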

[3] = Bioavailability in rhesus monkey at 1 mg/kg, po and 0.3 mg/kg, iv; type: ADME, organism-based, Macaca mulatta; conditions: in vivo
[4] = Volume of distribution at steady state in rhesus monkey at 1 mg/kg, po and 0.3 mg/kg, iv; type: ADME, organism-based, Macaca mulatta; conditions: in vivo, read-out: Vdss
Method in brief: (§2)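 Pharmacokinetic parameters are the mean of n = 3 animals. Rats were dosed 1 mg/kg iv and 3 mg/kg po; rhesus monkeys 0.3 mg/kg iv and 1 mg/kg po.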

[5] = Bioavailability in Sprague-Dawley rat at 3 mg/kg, po and 1 mg/kg, iv; type: ADME, organism-based; conditions: in vivo
Method in brief: (§3)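 PK in rats (oral 3 mg/kg, iv 1 mg/kg) and rhesus monkeys (oral 1 mg/kg, iv 0.3 mg/kg); values are means of n = 3.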

[6] = Drug level in Sprague-Dawley rat plasma at 10 mg/kg, po after 2 hrs; type: ADME, organism-based; design: dose 10 mg/kg, route oral
Method in brief: (§4)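 SD rats dosed orally at 10 mg/kg; brain (nmol/g) and plasma levels measured 2 h later.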

[7] = Drug level in anesthetized Beagle dog plasma at 2 mg/kg, iv infused over 10 mins measured immediately after end of dosing; type: ADME, organism-based, Canis lupus familiaris; design: dose 2 mg/kg, route intravenous
Method in brief: (§5)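 Dogs were anesthetized and, after surgery, stabilized at least 1 h before baseline readings. Doses of 1, 2 and 5 mg/kg were infused iv over 10 min each (cumulative 1, 3, 8 mg/kg). QTc, MAP, LVSP, CO, HR and LV dp/dt_max were read at 0, 10 and 20 min as maximum % change from baseline. Plasma was sampled at the end of each dosing period; n = 3.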

[8] = Drug level in anesthetized Beagle dog plasma at 1 mg/kg, iv infused over 10 mins measured immediately after end of dosing; type: ADME, organism-based, Canis lupus familiaris; design: dose 1 mg/kg, route intravenous; method in brief: as §5
Brain [9] = experiment: Drug level in mdr1a deficient CF1 mouse brain at 10 mg/kg, po after 2 hrs; type: ADME, organism-based; design: dose 10 mg/kg, route oral; conditions: in vivo; method in brief: as §1
[10] = Ratio of drug level in brain to plasma of Sprague-Dawley rat at 10 mg/kg, po after 2 hrs; type: ADME, organism-based; design: dose 10 mg/kg, route oral; conditions: read-out: BPR
Method in brief: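 Sprague-Dawley rats were dosed orally at 10 mg/kg. Brain (nmol/g) and plasma concentrations were measured 2 h later, and the brain-to-plasma ratio was taken from these.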

[11] = Cmax in rhesus monkey at 1 mg/kg, po and 0.3 mg/kg, iv; type: ADME, organism-based, Macaca mulatta; conditions: in vivo; method in brief: as §3
[12] = AUC (0 to infinity) in Sprague-Dawley rat at 3 mg/kg, po; type: ADME, organism-based; design: time infinity, dose 3 mg/kg, route oral; conditions: plasma; method in brief: as §3
[13] = Ratio of drug level in brain to plasma in mdr1a deficient CF1 mouse at 10 mg/kg, po after 2 hrs; type: ADME, organism-based; design: dose 10 mg/kg, route oral; conditions: read-out: BPR
Method in brief: (§6)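 P-gp-deficient mdr1a (−/−) and wild-type mdr1a (+/+) CF-1 mice were dosed orally at 10 mg/kg. Brain (nmol/g) and plasma levels were taken 2 h post-dose, n = 3. The ratio was calculated from the mean values.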

[14] = Cmax in Sprague-Dawley rat at 3 mg/kg, po and 1 mg/kg, iv; type: ADME, organism-based; conditions: in vivo; method in brief: as §3
[15] = Volume of distribution at steady state in Sprague-Dawley rat at 3 mg/kg, po and 1 mg/kg, iv; type: ADME, organism-based; conditions: in vivo, read-out: Vdss; method in brief: as §2
[16] = Drug level in mdr1a expressing wild type CF1 mouse plasma at 10 mg/kg, po after 2 hrs; type: ADME, organism-based; design: dose 10 mg/kg, route oral; method in brief: as §1
Brain [17] = experiment: Drug level in mdr1a expressing wild type CF1 mouse brain at 10 mg/kg, po after 2 hrs; type: ADME, organism-based; design: dose 10 mg/kg, route oral; conditions: in vivo; method in brief: as §1
[18] = Drug level in anesthetized Beagle dog plasma at 5 mg/kg, iv infused over 10 mins measured immediately after end of dosing; type: ADME, organism-based, Canis lupus familiaris; design: dose 5 mg/kg, route intravenous; method in brief: as §5
Brain [19] = experiment: Drug level in Sprague-Dawley rat brain at 10 mg/kg, po after 2 hrs; type: ADME, organism-based; design: dose 10 mg/kg, route oral; conditions: in vivo; method in brief: as §4
[20] = AUC (0 to infinity) in rhesus monkey at 1 mg/kg, po; type: ADME, organism-based, Macaca mulatta; design: time infinity, dose 1 mg/kg, route oral; conditions: plasma; method in brief: as §3
[21] = Ratio of drug level in brain to plasma in mdr1a expressing wild type CF1 mouse at 10 mg/kg, po after 2 hrs; type: ADME, organism-based; design: dose 10 mg/kg, route oral; conditions: read-out: BPR; method in brief: as §6

SMILES: C[C@@H]1NC(c2cccc(O)n2)=NC1(c1ccc(F)cc1)c1ccc(F)cc1
concentration at 0.05 h [1]: 2.6 µM

SMILES: C[C@@H]1NC(c2ccc(=O)n(C(F)F)c2)=N[C@@]1(c1ccc(F)cc1)c1ccc(F)nc1
concentration at 2 h [2]: 7.01 µM | bioavailability [3]: 92% | Vd [4]: 3.8 L/kg | bioavailability [5]: 92% | concentration at 2 h [6]: 2.2 µM | concentration at 10 min [7]: 14.3 µM | concentration at 10 min [8]: 7.7 µM | Drug uptake (Brain [9]): 14.8 nmol/g | Kp at 2 h [10]: 0.42 | Cmax [11]: 0.64 µM | AUC(0-inf) [12]: 4.8 µM·h | Kp at 2 h [13]: 2.05 | Cmax [14]: 1.1 µM | Vd [15]: 2.6 L/kg | concentration at 2 h [16]: 8.36 µM | Drug uptake (Brain [17]): 4 nmol/g | concentration at 10 min [18]: 26.9 µM | Drug uptake (Brain [19]): 0.91 nmol/g | AUC(0-inf) [20]: 11 µM·h | Kp at 2 h [21]: 0.48

SMILES: C[C@@H]1NC(c2ccnc(C#N)c2)=N[C@@]1(c1ccc(F)cc1)c1ccc(F)nc1
concentration at 0.05 h [1]: 4.3 µM

SMILES: C[C@@H]1NC(c2cc(C#N)ccn2)=N[C@@]1(c1ccc(F)cc1)c1ccc(F)nc1
concentration at 0.05 h [1]: 6.3 µM

Next, values leading:

concentration at 0.05 h [1]: 4.9 µM
SMILES: C[C@@H]1NC(c2cccc(S(N)(=O)=O)c2)=N[C@@]1(c1ccc(F)cc1)c1ccc(F)nc1

concentration at 0.05 h [1]: 5.3 µM
SMILES: C[C@@H]1NC(c2cccc(=O)[nH]2)=N[C@@]1(c1ccc(F)cc1)c1ccc(F)nc1

concentration at 0.05 h [1]: 5.1 µM
SMILES: C[C@@H]1NC(c2cnccn2)=N[C@@]1(c1ccc(F)cc1)c1ccc(F)nc1
